# Reference: publication PMC5557381 (European journal of medicinal chemistry, 2015)
# pEC50: −log10 of the molar value.
# Columns and labels:
# heme oxygenase-1 = experiment: Host-factor reporter assay pHO-1-Luc in MH-14 cells; assay type: cell-based; conditions: 5, 10 and 25 µM, 48 h
# Procedure, shortened: (§1)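 MH-14 hepatoma cells stably carrying an HCV gt 1b subgenomic replicon were transfected with 300 ng of the gene-specific luciferase reporter plasmid. At 16 h post-transfection, cells were exposed to test compound or to DMSO as control for 48 h. Luciferase activity was then read, with transfection efficiency normalised to Renilla luciferase expression.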
# [1] = test system: anti-oxidant response element; experiment: Host-factor reporter assay p3xARE-Luc in MH-14 cells; assay type: cell-based; conditions: 5, 10 and 25 µM, 48 h
# Procedure, shortened: as §1
# [2] = test system: MH-14 cells carrying stably replicating HCV sub genomic replicon gt 1b; experiment: HCV RNA by quantitative RT-PCR in reporter free MH-14 cells; assay type: cell-based, Hepatitis C virus genotype 1b; conditions: Hepatitis C virus, GT1B, MH14, read-out: EC50, HCV RNA in MH-14 cells
# [3] = test system: interferon-stimulated response element; experiment: Host-factor reporter assay pISRE-Luc in MH-14 cells; assay type: cell-based; conditions: 5, 10 and 25 µM, 48 h
# Procedure, shortened: as §1
# HCV NS3 helicase (NS3h) = HCV NS3 helicase (NS3h) (Hepatitis C virus genotype 1b, UniProt Q9WMX2); experiment: Molecular beacon based NS3 helicase assay; assay type: biochemical; conditions: concentrations as high as 500 µM, data not shown
# [4] = molecular target: HCV NS5B polymerase (NS5BCΔ21) (Hepatitis C virus genotype 1b, UniProt Q9WMX2); experiment: NS5B RdRp primer-dependent elongation assay; assay type: biochemical; conditions: 50 µM, preliminary assay, data not shown
# [5] = test system: HCV IRES mediated translation; experiment: HCV IRES mediated translation dual luciferase reporter assay in Huh7.5 cells; assay type: cell-based, Hepatitis C virus; conditions: data not shown
# cyclooxygenase-2 = experiment: Host-factor reporter assay pCOX-2-FLuc in MH-14 cells; assay type: cell-based; conditions: 5, 10 and 25 µM, 48 h
# Procedure, shortened: as §1
smiles,measurement,setting,value
c1ccc(Cn2c(-c3ccccc3)cc3c2CCCC3)cc1 [Compound 39],Effect on heme oxygenase-1 reporter,heme oxygenase-1,no effect
same,Effect on anti-oxidant response element reporter,[1],no effect
same,pEC50,[2],5.50
same,Effect on interferon-stimulated response element reporter,[3],no effect
same,Inhibition of NS3 helicase unwinding of a DNA substrate,HCV NS3 helicase (NS3h),no effect
same,Inhibition of NS5B RdRp activity,[4],no effect
same,Effect on HCV IRES mediated translation,[5],no effect
same,Effect on cyclooxygenase-2 reporter,cyclooxygenase-2,no effect
